Results reported in PMC7508919 (Molecular Therapy Oncolytics, 2020).
“Also recorded” adds a separate entry of the source.

Assays:
GPR1 [1] = assay: Phage clones binding to GPR1 by ELISA; design: species or system human; details: versus HEK293 pcDNA cells, Figure 2A
How it was run: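 A Ph.D.-7 library (diversity 2.8 × 109) was precleared, then panned for five rounds over stable GPR1-overexpressing HEK293 cells (2 × 10^5/well, seeded 24 h). Eluted clones were serially diluted and incubated with GPR1-overexpressing or empty-vector HEK293 cells. Phage ssDNA was then sequenced.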

GPR1 [2] = target: T1, GPR1 (Homo sapiens, UniProt P46091); assay: Immunofluorescence colocalization of FITC-LRH7-G5 with GPR1; format: cell-based; details: breast cancer cells; 1 μM FITC-labeled peptide, 2 h at RT, confocal microscopy
T1 sequence (P46091 1-355): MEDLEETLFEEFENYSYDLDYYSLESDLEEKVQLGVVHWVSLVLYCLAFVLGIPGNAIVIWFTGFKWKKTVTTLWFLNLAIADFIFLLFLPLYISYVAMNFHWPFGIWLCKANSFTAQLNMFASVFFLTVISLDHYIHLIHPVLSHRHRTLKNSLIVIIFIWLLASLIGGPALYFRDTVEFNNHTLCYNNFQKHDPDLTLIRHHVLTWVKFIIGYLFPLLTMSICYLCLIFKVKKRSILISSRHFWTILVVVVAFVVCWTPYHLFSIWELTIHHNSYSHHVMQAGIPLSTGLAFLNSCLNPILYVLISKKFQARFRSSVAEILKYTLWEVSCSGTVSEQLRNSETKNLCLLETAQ

GPR1 [3] = assay: Calcium mobilization assay, GPR1-expressing cells; format: cell-based, human; details: Fluo-4 NW, Figure 2D
How it was run: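 HEK293 cells stably transfected with human GPR1 (pcDNA3.0 vector, G418 resistance), with empty-vector HEK293 as control, grown in DMEM with 10% FBS. […] Fluo-4 NW dye is used following the kit instructions. Reported as mean ± SD of three independent experiments.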

HEK293 pcDNA cells = assay: Calcium mobilization assay, HEK293 pcDNA cells; format: cell-based; details: Fluo-4 NW, Figure 2D
How it was run: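 Stably transfected HEK293 cells carrying empty pcDNA3.0 vector (G418 resistance) served as the control line. Intracellular calcium was read with Fluo-4 NW dye following the kit protocol. Human recombinant chemerin was the agonist and test peptide the antagonist. Three independent experiments, mean ± SD.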

MDA-MB-231 cells [4] = assay: MTT cell viability / proliferation, MDA-MB-231; format: cell-based; details: 1 nM–100 μM, 24, 48 or 72 h, 0.04% FBS, Figure 3A
How it was run: (§1)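 Log-phase cells (DMEM, 10% FBS) are seeded at 5 × 10^3 cells/well for 24 h, then starved 12 h in 0.04% FBS medium. Serially diluted test peptide or scrambled peptide is added in the same medium. Viability is read by MTT at 24, 48 and 72 h. Mean ± SD of three independent experiments; one-way ANOVA versus 0 μM at each time.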

HCC1937 cells [5] = assay: MTT cell viability / proliferation, HCC1937; format: cell-based; details: 1 nM–100 μM, 24, 48 or 72 h, 0.04% FBS, Figure 3A
How it was run: as §1

T47D cells = assay: MTT cell viability / proliferation, T47D; format: cell-based; details: 1 nM–100 μM, 24, 48 or 72 h, 0.04% FBS, Figure 3A
How it was run: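 T47D cells were maintained in RPMI with 10% FBS. Log-phase cells were seeded at 5 × 10^3 cells/well for 24 h, then starved in 0.04% FBS medium for 12 h. Serial dilutions of test peptide or scrambled peptide in 0.04% FBS medium were added for 24, 48 and 72 h before MTT read-out. Three independent experiments, mean ± SD. One-way ANOVA versus 0 μM at each time point.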

MDA-MB-231 cells [6] = assay: Colony formation assay, MDA-MB-231; format: cell-based; details: 1 month of treatment, Figure 3B
How it was run: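 MDA-MB-231-tomato cells were seeded at 1 × 10^3 cells/well in 6-well plates. They were exposed to indicated concentrations of test peptide or scrambled peptide. Fluorescent colonies were counted under a fluorescence microscope.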

MDA-MB-231 cells [7] = assay: Cell-cycle distribution by flow cytometry; format: cell-based; details: 24, 48 or 72 h, PI staining, Figure 3C
How it was run: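 MDA-MB-231 cells (DMEM, 10% FBS, 37°C, 5% CO2) are treated with serially diluted test peptide for 24, 48 or 72 h. Cells are stained with propidium iodide for 30 min at room temperature in the dark. Flow cytometry gives the percentages in G0/G1, S and G2/M. Mean ± SD of three independent experiments; one-way ANOVA versus control phases.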

MDA-MB-231 cells [8] = assay: Apoptosis by Annexin V/PI flow cytometry; format: cell-based; details: 24, 48 or 72 h, Annexin V-FITC/PI, Figure 3D
How it was run: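 MDA-MB-231 cells were grown in DMEM with 10% FBS at 37°C and 5% CO2. They were treated with serial dilutions of test peptide or scrambled peptide, then stained with FITC-Annexin V and PI for flow cytometry. Annexin V+/PI− (early) plus Annexin V+/PI+ (late) cells were scored as apoptotic. Three independent experiments, mean ± SD, one-way ANOVA.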

MDA-MB-231 cells [9] = assay: Transwell invasion assay, MDA-MB-231; format: cell-based; details: Matrigel-coated Transwell, 48 h, Figure 4
How it was run: (§2)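 Cells (2 × 104) were seeded in serum-free medium with serially diluted test peptide or scrambled peptide into Matrigel-coated upper Transwell chambers. The lower chamber held 10% FBS medium as chemoattractant. Incubation ran 48 h at 37°C, 5% CO2. Non-invaded cells were removed. Invaded cells were methanol-fixed for 10 min, stained with hematoxylin for 30 min, and counted. Three independent experiments, mean ± SD.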

HCC1937 cells [10] = assay: Transwell invasion assay, HCC1937; format: cell-based; details: Matrigel-coated Transwell, 48 h, Figure S4
How it was run: as §2

MDA-MB-231 cells [11] = assay: Transwell migration assay, MDA-MB-231; format: cell-based; details: 0.1 μM to 10 μM, 12 h, Figure 4
How it was run: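 Uncoated Transwell chambers were used. MDA-MB-231 cells were placed in the upper chamber in FBS-free medium with test peptide or scrambled peptide. The lower chamber held 10% FBS medium. Incubation ran 12 h at 37°C, 5% CO2. Unmigrated cells were wiped off. Migrated cells were methanol-fixed for 10 min, hematoxylin-stained for 30 min at RT, and counted by inverted microscopy. Three independent experiments, mean ± SD.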

HCC1937 cells [12] = assay: Transwell migration assay, HCC1937; format: cell-based; details: 12 h, Figure S4
TNBC cells = assay: Western blot of cell-cycle, apoptosis and invasion proteins; format: cell-based; details: immunoblot, Figure 4D
PI3K/AKT pathway = assay: Western blot of PI3K/AKT pathway; format: cell-based
MDA-MB-231 xenograft = MDA-MB-231 xenograft in nude mice; format: in vivo, nude BALB/c mice; details: MDA-MB-231 nude mice; i.p. daily, 25 days; n = 5–6 per group
How it was run: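 Female nude BALB/c mice, 4–6 weeks old, receive 7 × 10^6 MDA-MB-231-tomato cells in 100 μL PBS subcutaneously into the left axilla. Serially diluted test peptide or scrambled peptide is injected i.p. daily. Body weight and tumor size are recorded every 3 days, with volume = length × width² × 0.5, and IVIS bioluminescence is imaged twice weekly. Tumors are weighed at sacrifice; mean ± SD.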

HCC1937 xenograft = HCC1937 xenograft in nude mice; format: in vivo, nude BALB/c mice; details: i.p. daily, 25 days, n=5
How it was run: (§3)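 Female nude BALB/c mice, 4–6 weeks old, were randomised into five groups. Each received MDA-MB-231-tomato or HCC1937-tomato cells (7 × 106 in 100 μL PBS) s.c. into the left axilla. Serially diluted test peptide or scrambled peptide was given i.p. daily for 25 days. Body weight and tumor size were recorded every 3 days, with volume = length × width² × 0.5. IVIS imaging was done twice weekly. Tumors were weighed at sacrifice.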

tumor tissue [13] = assay: Histology/IHC of tumor tissue; format: in vivo, nude BALB/c mice
How it was run: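 Xenograft tumors were fixed in 4% PFA overnight, paraffin-embedded and sectioned. Sections were H&E-stained (×200, ×400) or immunostained for Ki-67, PCNA and vimentin using an IHC kit (×200). Groups were test peptide- or scrambled peptide-treated mice.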

tumor tissue [14] = assay: TUNEL assay of tumor tissue; format: in vivo, nude BALB/c mice; details: Figure 6C
How it was run: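 Xenograft tumor tissue was fixed in 4% PFA overnight and paraffin-embedded. Apoptotic cells in sections were detected with a FragEL DNA fragmentation kit (TUNEL) and imaged at ×200. Tumors came from test peptide- or scrambled peptide-treated mice.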

[15] = Body weight of nude mice, MDA-MB-231 model; format: in vivo, nude BALB/c mice; details: MDA-MB-231 nude mice; i.p. daily, 25 days; Figure 5F
How it was run: as §3

[16] = Body weight of nude mice, HCC1937 model; format: in vivo, nude BALB/c mice; details: i.p. daily, 25 days, Figure S5E
How it was run: as §3

GPR1 [17] = assay: cAMP assay; format: cell-based, human; details: 10 nM huChemerin, 10 μM forskolin, 30 min at 37°C; mean ± SD, three independent experiments
How it was run: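 Stable GPR1-transfected and empty-vector HEK293 cells are seeded at 5 × 10^3 cells/well for 24 h. Cells are then exposed to serial dilutions of test peptide alone, forskolin plus chemerin, or forskolin, chemerin and peptide combined. cAMP is measured with a commercial kit.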

GPR1 [18] = target: T1, GPR1; details: cited from earlier work
[19] = test system: receptors CMKLR1 and GPR1; details: comparison of the two receptors; cited from earlier work
[20] = Gi class of heterotrimeric G proteins

MPRLPPA [LRH7-G5]
binding affinity of phage clones to GPR1 (GPR1 [1]): highest affinity
colocalization with GPR1 (GPR1 [2]): marked colocalization with GPR1
effect on chemerin-induced calcium mobilization (GPR1 [3]): significantly decreased chemerin-induced calcium mobilization
effect on calcium mobilization in HEK293 pcDNA cells (HEK293 pcDNA cells): did not affect
effect on cell growth (MTT) (MDA-MB-231 cells [4]): significantly suppressed cell growth in a dose-dependent manner
effect on cell growth (MTT) (HCC1937 cells [5]): significantly suppressed cell growth in a dose-dependent manner
effect on cell growth (MTT) (T47D cells): little effect
effect on colony formation (MDA-MB-231 cells [6]): validated by colony formation assays
cell-cycle arrest (MDA-MB-231 cells [7]): arrested MDA-MB-231 cells at the G0/G1 phase boundary
induction of apoptosis (MDA-MB-231 cells [8]): induced their apoptosis
effect on invasion (MDA-MB-231 cells [9]): significantly suppressed
effect on invasion (HCC1937 cells [10]): significantly suppressed
effect on migration (MDA-MB-231 cells [11]): significantly suppressed; also recorded: decreased migration
effect on migration (HCC1937 cells [12]): significantly suppressed
Bcl-2 level (TNBC cells; apoptosis regulator): decreased
Stat3 level (TNBC cells; apoptosis regulator): decreased
cyclin D level (TNBC cells; cell-cycle-related protein): decreased
MMP-2 level (TNBC cells; invasion-related): decreased
MMP-9 level (TNBC cells; invasion-related): decreased
N-cadherin level (TNBC cells; invasion-related): decreased
Snail level (TNBC cells; invasion-related): decreased
vimentin level (TNBC cells; invasion-related): decreased
effect of peptide in coculture with AKT phosphorylation activator SC-79 (PI3K/AKT pathway; cocultured with SC-79): enhanced by the AKT agonist
effect of peptide in coculture with PI3K inhibitor wortmannin (PI3K/AKT pathway; cocultured with wortmannin): weakened by the PI3K inhibitor
phosphorylation of AKT (PI3K/AKT pathway; immunoblot): significantly decreased
phosphorylation of ERK (PI3K/AKT pathway; immunoblot): significantly decreased
tumor burden (MDA-MB-231 xenograft): reduced the tumor burden in a dose-dependent manner
tumor volume (HCC1937 xenograft; compared with control group): markedly decreased
tumor weight (HCC1937 xenograft; compared with control group): markedly decreased
tumor growth (HCC1937 xenograft; dose-dependent, bioluminescence): substantially suppressed tumor growth
tumor burden (HCC1937 xenograft): reduced the tumor burden in a dose-dependent manner
tumor necrosis (H&E) (tumor tissue [13]; H&E staining, Figure 6A): exhibited cellular necrosis
tumor cell growth (Ki-67, PCNA, vimentin staining) (tumor tissue [13]; IHC staining of Ki-67, PCNA, and vimentin, Figure 6B): decreased cell growth
cellular apoptosis in tumor (TUNEL) (tumor tissue [14]): increase in cellular apoptosis; also recorded: induces apoptosis in tumors
mean body weight [15]: did not change significantly
body weight [16]: did not affect body weight

chemerin: human recombinant chemerin, R&D Systems; chemokine-like adipokine, GPR1 ligand
effect on forskolin-induced cAMP release (GPR1 [17]): suppressed forskolin-induced cAMP release
cAMP accumulation on GPR1 activation (GPR1 [18]; [20]): inhibition of cyclic adenosine monophosphate (cAMP) accumulation
p42-p44 MAP kinases phosphorylation on GPR1 activation (GPR1 [18]; [20]): phosphorylation of the p42-p44 MAP kinases
intracellular calcium release on GPR1 activation (GPR1 [18]): intracellular calcium release
binding affinities for CMKLR1 and GPR1 [19]: similar
